Molecules are shown by their SMILES. Activity calls are given as the source filed them. The rule behind the calls is not given here.

In ChEMBL document CHEMBL1165946, “Development of antiproliferative phenylmaleimides that activate the unfolded protein response” (Bioorg Med Chem, 2010) one finds IC50, fold change (FC) and Activity data, which are given here for 30 molecules.

Assay [1] in a line: Cytotoxicity against human Hep3B cells after 48 hrs by alamar blue assay. The class given is functional, cell-based, Hep 3B2. In outline: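 HEP3B cells in EMEM with 10% heat-inactivated FBS, 2 mmol/L L-glutamine, penicillin/streptomycin, 37 °C, 5% CO2, used in exponential growth. Exposed 48 h to 1.6–50 µM of each analog. Alamar blue then added for a further 6 h at 37 °C and fluorescence read. Growth given as % treated/control; IC50 is the concentration giving 50% reduction of cell number versus untreated controls.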

Assay [2] in a line: Upregulation of unfolded protein response-related ATF4 gene expression in human Hep3B cells at 10 uM after 1 hr by RT-PCR analysis relative to control. The class given is functional, cell-based. The note with it: Hep 3B2. In short, it runs like this:
(§1)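 HEP3B cells treated 1 h with 10 µM analogue, compared with untreated cells. Gene expression measured by real-time PCR with SYBR chemistry and gene-specific primer pairs, triplicate wells, GAPDH as endogenous control. Analysed by the comparative Ct method and expressed as fold induction over untreated control (n = 3, SD). Significance set at p <0.05.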

The target of assay [3] is T1, Eukaryotic translation initiation factor 2-alpha kinase 3 (Homo sapiens) (UniProt Q9NZJ5).
T1 sequence (whole entry): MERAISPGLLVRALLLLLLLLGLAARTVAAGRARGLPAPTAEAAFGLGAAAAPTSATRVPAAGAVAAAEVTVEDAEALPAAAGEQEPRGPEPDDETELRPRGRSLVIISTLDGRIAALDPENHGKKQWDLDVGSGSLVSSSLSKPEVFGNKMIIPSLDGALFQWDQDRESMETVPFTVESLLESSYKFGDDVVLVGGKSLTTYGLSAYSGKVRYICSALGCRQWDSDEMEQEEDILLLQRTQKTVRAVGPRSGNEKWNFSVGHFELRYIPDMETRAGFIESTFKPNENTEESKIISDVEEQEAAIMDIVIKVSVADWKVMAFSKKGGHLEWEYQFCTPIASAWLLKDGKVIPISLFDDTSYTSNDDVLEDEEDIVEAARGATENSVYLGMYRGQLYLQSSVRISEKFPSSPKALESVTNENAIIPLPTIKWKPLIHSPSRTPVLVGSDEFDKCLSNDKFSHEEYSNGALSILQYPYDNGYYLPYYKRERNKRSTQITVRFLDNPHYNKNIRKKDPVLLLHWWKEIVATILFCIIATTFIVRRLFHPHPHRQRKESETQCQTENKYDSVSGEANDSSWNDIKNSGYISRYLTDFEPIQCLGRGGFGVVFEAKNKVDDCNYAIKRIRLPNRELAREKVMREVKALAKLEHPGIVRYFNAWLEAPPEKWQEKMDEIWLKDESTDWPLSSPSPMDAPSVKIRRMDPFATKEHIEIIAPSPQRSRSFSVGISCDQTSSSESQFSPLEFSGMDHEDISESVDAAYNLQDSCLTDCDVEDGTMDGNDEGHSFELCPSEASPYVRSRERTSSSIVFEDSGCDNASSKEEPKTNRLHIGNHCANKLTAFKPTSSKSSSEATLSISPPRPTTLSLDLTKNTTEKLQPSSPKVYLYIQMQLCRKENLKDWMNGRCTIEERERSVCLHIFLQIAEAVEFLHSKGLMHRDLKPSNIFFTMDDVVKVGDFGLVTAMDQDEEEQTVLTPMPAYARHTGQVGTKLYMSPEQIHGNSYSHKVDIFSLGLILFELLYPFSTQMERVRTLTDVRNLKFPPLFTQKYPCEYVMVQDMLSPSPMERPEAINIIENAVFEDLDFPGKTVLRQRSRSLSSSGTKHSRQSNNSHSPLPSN
Description: Induction of PERK-mediated phosphorylation of eIF2alpha in human Hep3B cells at 2 to 10 uM after 1 to 6 hrs by Western blot analysis. The note with it: Hep 3B2. Type of assay: cell-based.

A short description of assay [4]: Upregulation of unfolded protein response-related DDIT3 gene expression in human Hep3B cells at 10 uM after 1 hr by RT-PCR analysis relative to control. Type of assay: functional, cell-based. The settings on record: Hep 3B2. In short, it runs like this:
as §1

A short description of assay [5]: Upregulation of unfolded protein response-related HSPA1A gene expression in human Hep3B cells at 10 uM after 1 hr by RT-PCR analysis relative to control. Type of assay: functional, cell-based. The settings on record: Hep 3B2. In outline:
as §1

For assay [6], the system named is Hep 3B2. Briefly: Effect on stress-inducible GADD45B gene expression in human Hep3B cells at 1 to 50 uM after 1 hr by RT-PCR analysis. Type of assay: functional, cell-based.
The nature of assay [7]: Upregulation of unfolded protein response-related GADD34 gene expression in human Hep3B cells at 10 uM after 1 hr by RT-PCR analysis. The settings on record: Hep 3B2. The class given is functional, cell-based. In short, it runs like this: as §1
The target in assay [8] is T1, Eukaryotic translation initiation factor 2-alpha kinase 3 (Homo sapiens). Briefly: Induction of PERK-mediated phosphorylation of eIF2alpha in human Hep3B cells at 50 uM after 1 hr by Western blot analysis. The class given is cell-based. The settings on record: Hep 3B2. On the technique in general: In western blotting, separated proteins are transferred to a membrane and probed.

Assay [9] has as its system Hep 3B2. Briefly: Effect on stress-inducible […] gene expression in human Hep3B cells at 1 to 50 uM after 1 hr by RT-PCR analysis. The class given is functional, cell-based.
Assay [10] relates to Hep 3B2. Description: Effect on stress-inducible MDM2 gene expression in human Hep3B cells at 1 to 50 uM after 1 hr by RT-PCR analysis. The class given is functional, cell-based.
Assay [11] is described as follows: Upregulation of unfolded protein response-related TRIB3 gene expression in human Hep3B cells at 10 uM after 1 hr by RT-PCR analysis. The class given is functional, cell-based. The settings on record: Hep 3B2. In short, it runs like this:
as §1

Assay [12] deals with Hep 3B2. Briefly: Effect on stress-inducible CDKN1A gene expression in human Hep3B cells at 1 to 50 uM after 1 hr by RT-PCR analysis. Type of assay: functional, cell-based.
Assay [13] has as its system Hep 3B2. Briefly: Effect on stress-inducible BRCA1 gene expression in human Hep3B cells at 1 to 50 uM after 1 hr by RT-PCR analysis. The class given is functional, cell-based.
Assay [14] concerns Hep 3B2. Description: Effect on stress-inducible CHEK1 gene expression in human Hep3B cells at 1 to 50 uM after 1 hr by RT-PCR analysis. Type of assay: functional, cell-based.

On to `O=C1C(SCCO)=C(SCCO)C(=O)N1c1ccc(O)cc1`, for which the concentration for half-maximal inhibition (IC50) (as a rule, the point on the concentration scale where inhibition reaches its midpoint) in assay [1] is above 100 µM. With `CC(=O)Nc1ccc(N2C(=O)C(SCCO)=C(SCCO)C2=O)cc1`, the half-inhibitory concentration (IC50) in [1] is above 100 µM. For the same molecule, the fold change (FC) in assay [2] and in assay [4] was 2 each time. Also, the outcome in assay [3] was inactive. `O=C1C(SCCO)=C(SCCO)C(=O)N1c1ccccc1F` had an IC50 in [1] of 9 µM. The molecule `O=C1C(SCCO)=C(SCCO)C(=O)N1c1ccc(Cl)cc1` registered an IC50 in [1] of 7 µM. In turn, `O=C1C(SCCO)=C(SCCO)C(=O)N1CCc1ccccc1` showed an IC50 in assay [1] of 2 µM. Besides, the figures for the fold change (FC) in assay [2], in assay [5] and in [4] were 2, 15.3 and 2, respectively.

Consider `O=C1C(SCCO)=C(SCCO)C(=O)N1c1ccc(OC(F)(F)F)cc1`, for which the IC50 in assay [1] came to 4 µM. In the case of `O=C1C(SCCO)=C(SCCO)C(=O)N1c1ccc(F)cc1`, half-maximal inhibition in assay [1] (IC50) was put at 9 µM. Still for that read-out and setting: to `CC(=O)c1ccc(N2C(=O)C(SCCO)=C(SCCO)C2=O)cc1` belongs 10 µM. Still for that read-out and setting: then `CCOc1ccc(N2C(=O)C(SCCO)=C(SCCO)C2=O)cc1`, with 6 µM. Regarding `O=C1C(SCCO)=C(SCCO)C(=O)N1c1ccc(-c2ccccc2)cc1`, the outcome in assay [6], in assay [9], in [10], in assay [12], in assay [13] and in [14] was inactive. In addition, the outcome in [7], in [3] and in assay [11] was Active. The Activity entry in assay [8] is “Toxic”. Besides, in assay [1], the IC50 is 0.7 µM. Take `O=C1C(SCCO)=C(SCCO)C(=O)N1c1ccc(Oc2ccccc2)cc1`: in [1], the IC50 is above 100 µM. Further, the fold change (FC) in assay [2] and in assay [4] was 2 each time. Molecule `O=C1C(SCCO)=C(SCCO)C(=O)N1c1ccc2ccccc2c1` had an IC50 in assay [1] of 3.5 µM. Turning to `CN(C)c1ccc(N2C(=O)C(SCCO)=C(SCCO)C2=O)cc1`, in assay [1], the half-inhibitory concentration (IC50) came out at 9 µM.

`Cc1cc(Cl)ccc1N1C(=O)C(SCCO)=C(SCCO)C1=O`: half-maximal inhibition in assay [1] (IC50) required 8 µM.

On to `COc1cc(OC)cc(N2C(=O)C(SCCO)=C(SCCO)C2=O)c1`, for which the half-maximal inhibitory concentration (IC50) in assay [1] amounted to 9 µM.

The molecule `Cc1cccc(N2C(=O)C(SCCO)=C(SCCO)C2=O)c1` yielded a half-inhibitory concentration (IC50) in assay [1] of 7 µM. Turning to `O=C1C(SCCO)=C(SCCO)C(=O)N1c1ccc(-c2ccc([N+](=O)[O-])cc2)cc1`, inhibition in [1] was half-maximal at 4 µM (IC50). In addition, the fold change (FC) is 2 in assay [2], 17 in assay [5] and 2 in [4]. In turn, `CCCCOc1ccc(N2C(=O)C(SCCO)=C(SCCO)C2=O)cc1` registered a 50% inhibitory concentration (IC50) in [1] of 5 µM. `Cc1ccccc1-c1ccc(N2C(=O)C(SCCO)=C(SCCO)C2=O)cc1C`: the 50% inhibitory concentration (IC50) in [1] is 10 µM. The fold change (FC) in assay [2] and in assay [4] was 2 each time. The molecule `O=C1C(SCCO)=C(SCCO)C(=O)N1c1ccccc1` displayed an IC50 in assay [1] of 70 µM. Further, the fold change (FC) in assay [2] and in assay [4] was 2 throughout.

Consider `O=C1C(SCCO)=C(SCCO)C(=O)N1c1cccc2ccccc12`, for which the IC50 in assay [1] stood at 4 µM. Still for that read-out and setting: to `COc1cccc(N2C(=O)C(SCCO)=C(SCCO)C2=O)c1` belongs 9 µM; to `O=C1C(SCCO)=C(SCCO)C(=O)N1Cc1cccc(Cl)c1`, 2.5 µM.

For the molecule `O=C1C(SCCO)=C(SCCO)C(=O)N1Cc1ccccc1`, half-maximal inhibition in assay [1] (IC50) required 5 µM. The same measure, in the same setting: to `N#Cc1ccc(N2C(=O)C(SCCO)=C(SCCO)C2=O)cc1` belongs 9 µM; to `COc1ccc(N2C(=O)C(SCCO)=C(SCCO)C2=O)cc1`, 6 µM. In the case of `O=C1C(SCCO)=C(SCCO)C(=O)N1c1ccccc1I`, in assay [1], the midpoint of inhibition, the IC50, lay at 9 µM. On the same count and under the same terms, then `O=C1C(SCCO)=C(SCCO)C(=O)N1c1ccc2cc3ccccc3cc2c1`, with 1.8 µM; and `COc1ccc(-c2ccc(N3C(=O)C(SCCO)=C(SCCO)C3=O)cc2)cc1`, with 3 µM; and `O=C1C(SCCO)=C(SCCO)C(=O)N1CCc1cccc(Cl)c1`, with 1 µM.
